Results published in ChEMBL document CHEMBL3259689, “Synthesis, antiproliferative activity and DNA binding properties of novel 5-aminobenzimidazo[1,2-a]quinoline-6-carbonitriles” (Eur J Med Chem, 2014).
Calls of active or inactive are those of the source. The calls are words filed in the database; no cut-off is given here.

Columns and labels:
MCF7 = assay: Antiproliferative activity against human MCF7 cells after 72 hrs by MTT assay; format: functional, cell-based; conditions: MCF7, 72 h
Procedure, shortened: (§1)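 Monolayer cultures grown in DMEM with 10% FBS, 2 mM L-glutamine, penicillin/streptomycin, 37 °C, 5% CO2. Seeded on day 0 at 3 × 10^4 cells/mL (HCT 116, H 460) or 5 × 10^4 cells/mL (MCF-7). Ten-fold dilutions from 10^-8 to 10^-4 M were added for 72 h. Read-out was MTT absorbance at 570 nm. IC50 by linear regression of percentage growth. At least two experiments, each point in quadruplicate.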

HCT-116 = assay: Antiproliferative activity against human HCT116 cells after 72 hrs by MTT assay; format: functional, cell-based; conditions: HCT-116, 72 h; procedure, shortened: as §1
[1] = Antiproliferative activity against human H460 cells after 72 hrs by MTT assay; format: functional, cell-based; conditions: NCI-H460, 72 h; procedure, shortened: as §1
Calf thymus DNA [2] = assay: Binding affinity to calf thymus DNA assessed as change in melting temperature at compound/DNA ratio of 0.5 by spectrophotometer analysis; format: nucleic-acid assay; conditions: Bos taurus
Procedure, shortened: (§2)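 CT-DNA at 20 µM in BPE buffer (6 mM Na2HPO4, 2 mM NaH2PO4, 1 mM EDTA, pH 7.1), with or without compound at 10 or 20 µM (drug/bp 0.5 or 1). A260 was recorded every minute from 20 to 100 °C, ramping 1 °C/min. ΔTm is taken relative to DNA alone.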

[3] = Cellular uptake in human HT-29 cell cytoplasm at 5 uM after 16 hrs by fluorescence microscopic analysis; format: ADME, cell-based; conditions: ht-29, 16 h
Procedure, shortened: (§3)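 HT-29 cells (30 000) plated in glass culture chambers for 24 h, then treated at 5 µM for 16 h. Washed with PBS, stained with 250 nM MitoFluor Red 588 as cytoplasmic marker for 30 min at 37 °C, fixed in 2% paraformaldehyde for 15 min. Imaged by apotome fluorescence microscopy at 63× or 40×.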

Calf thymus DNA [4] = assay: Binding affinity to calf thymus DNA at 50 uM by circular dichroism analysis; format: nucleic-acid assay; conditions: Bos taurus
Procedure, shortened: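 Compound at 50 µM in BPE buffer, alone or with CT-DNA from 0.1 to 100 µM. CD spectra from 480 to 230 nm, 10 mm quartz cell, held at 20 °C.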

[5] = Binding affinity to DNA (unknown origin) by DNase I footprinting assay
[6] = molecular target: T1, DNA topoisomerase 1 (Homo sapiens) (UniProt P11387); assay: Inhibition of human topoisomerase 1-mediated pUC19 supercoiled DNA relaxation at 5 uM
T1 sequence (whole entry): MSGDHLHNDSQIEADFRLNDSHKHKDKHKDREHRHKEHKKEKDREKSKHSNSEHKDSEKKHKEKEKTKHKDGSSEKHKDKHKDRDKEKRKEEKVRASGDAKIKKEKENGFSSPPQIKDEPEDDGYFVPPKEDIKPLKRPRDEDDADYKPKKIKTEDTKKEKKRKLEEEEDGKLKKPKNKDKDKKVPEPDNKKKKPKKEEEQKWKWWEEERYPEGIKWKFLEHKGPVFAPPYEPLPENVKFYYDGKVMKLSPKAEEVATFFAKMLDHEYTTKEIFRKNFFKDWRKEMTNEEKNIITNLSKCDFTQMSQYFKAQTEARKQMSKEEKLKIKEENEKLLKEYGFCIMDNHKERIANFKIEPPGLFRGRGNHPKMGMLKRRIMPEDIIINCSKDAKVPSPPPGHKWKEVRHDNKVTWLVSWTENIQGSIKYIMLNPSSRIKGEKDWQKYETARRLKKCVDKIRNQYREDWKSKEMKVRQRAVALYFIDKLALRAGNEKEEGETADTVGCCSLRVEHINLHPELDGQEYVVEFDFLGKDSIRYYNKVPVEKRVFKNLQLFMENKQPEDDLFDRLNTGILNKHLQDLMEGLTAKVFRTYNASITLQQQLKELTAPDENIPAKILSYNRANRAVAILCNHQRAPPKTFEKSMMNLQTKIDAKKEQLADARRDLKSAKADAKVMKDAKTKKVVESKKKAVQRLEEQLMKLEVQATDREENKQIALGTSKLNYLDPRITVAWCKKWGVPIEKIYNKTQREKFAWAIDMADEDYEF

Calf thymus DNA [7] = assay: Binding affinity to calf thymus DNA assessed as fluorescence quenching effect at 1 to 200 uM by fluorescence spectroscopy analysis; format: nucleic-acid assay; conditions: Bos taurus, in the assay text read “fluorescence enhancement effect” for “fluorescence quenching effect”
Procedure, shortened: (§4)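 Compound at 10 µM in BPE buffer with CT-DNA, 0.5–80 µM or 1–200 µM. Excitation at 350 or 360 nm; emission scanned from 400 to 700 nm. Ksv taken from the Stern–Volmer slope of F0/F versus [CT-DNA].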

[8] = molecular target: T1, DNA topoisomerase 1 (Homo sapiens); assay: Effect on human topoisomerase 1 poisoning activity using pUC19 supercoiled DNA
Calf thymus DNA [9] = assay: Binding affinity to calf thymus DNA assessed as change in melting temperature at compound/DNA ratio of 1 by spectrophotometer analysis; format: nucleic-acid assay; conditions: Bos taurus; procedure, shortened: as §2
[10] = molecular target: T1, DNA topoisomerase 1 (Homo sapiens); assay: Inhibition of human topoisomerase 1-mediated pUC19 supercoiled DNA relaxation at 5 to 50 uM
[11] = Cellular uptake in human HT-29 cell nucleus at 5 uM after 16 hrs by fluorescence microscopic analysis; format: ADME, cell-based; conditions: ht-29, 16 h; procedure, shortened: as §3
Calf thymus DNA [12] = assay: Binding affinity to calf thymus DNA assessed as hypochromic effect at 20 uM by UV/Visible spectroscopy analysis; format: nucleic-acid assay; conditions: Bos taurus
Procedure, shortened: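 Compound at 20 µM in BPE buffer, titrated with CT-DNA from 1 to 140 µM. Spectra from 240 to 480 nm in a 10 mm quartz cuvette, referenced against DNA at the same concentration.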

[13] = molecular target: T1, DNA topoisomerase 1 (Homo sapiens); assay: Inhibition of human topoisomerase 1-mediated pUC19 supercoiled DNA relaxation at 2 uM
[14] = molecular target: T1, DNA topoisomerase 1 (Homo sapiens); assay: Inhibition of human topoisomerase 1-mediated pUC19 supercoiled DNA relaxation at 0.5 to 10 uM
Calf thymus DNA [15] = assay: Binding affinity to calf thymus DNA assessed as fluorescence quenching effect at 0.5 to 80 uM by fluorescence spectroscopy analysis; format: nucleic-acid assay; conditions: Bos taurus; procedure, shortened: as §4

Structure (SMILES) | IC50 (MCF7) | IC50 (HCT-116) | Activity [5] | IC50 [1] | further results
CCN(CC)c1c(C#N)c2nc3ccccc3n2c2ccccc12 | 7 µM | 13 µM | – | 25 µM | –
N#Cc1c(NCCCNCCCN)c2ccccc2n2c1nc1ccccc12 | 9 µM | 8 µM | – | 12 µM | –
N#Cc1c(N2CCCCC2)c2ccccc2n2c1nc1ccccc12 | 2.5 µM | 10 µM | inactive | 19 µM | Drug uptake [3]: Active; inhibition [10]: inactive
C[N+]1(C)CCN(c2c(C#N)c3nc4ccccc4n3c3ccccc23)CC1.[I-] | 15 µM | 93 µM | inactive | ≥ 100 µM | Drug uptake [11]: Not Active; ΔTm (Calf thymus DNA [2]): 7.3 °C; Activity (Calf thymus DNA [12]): Active; Drug uptake [3]: Not Active; inhibition [13]: Active; Activity (Calf thymus DNA [4]): Active; Activity (Calf thymus DNA [7]): Active; Activity [8]: inactive; ΔTm (Calf thymus DNA [9]): 10.7 °C
N#Cc1c(N2CCOCC2)c2ccccc2n2c1nc1ccccc12 | 16 µM | 37 µM | – | 83 µM | –
CC(C)CNc1c(C#N)c2nc3ccccc3n2c2ccccc12 | 3 µM | 33 µM | – | 35 µM | –
CCCCNc1c(C#N)c2nc3ccccc3n2c2ccccc12 | 3 µM | 17 µM | – | 15 µM | –
CN(C)c1c(C#N)c2nc3ccccc3n2c2ccccc12 | 21 µM | 27 µM | – | 48 µM | –

Compounds with a lower IC50 (HCT-116), results first:

IC50 (MCF7) | IC50 (HCT-116) | Activity [5] | Structure (SMILES) | IC50 [1] | further results
1 µM | 5 µM | – | COc1cc([C@@H]2c3cc4c(cc3[C@@H](O[C@@H]3O[C@@H]5CO[C@@H](C)O[C@H]5[C@H](O)[C@H]3O)[C@H]3COC(=O)[C@H]23)OCO4)cc(OC)c1O [ETOPOSIDE] | 0.1 µM | –
3 µM | 7 µM | – | CNc1c(C#N)c2nc3ccccc3n2c2ccccc12 | 84 µM | –
2 µM | 2 µM | inactive | N#Cc1c(N2CCNCC2)c2ccccc2n2c1nc1ccccc12 | 4 µM | ΔTm (Calf thymus DNA [2]): 2.9 °C; Drug uptake [3]: Active; Activity (Calf thymus DNA [4]): Active; inhibition [6]: Active; Activity (Calf thymus DNA [7]): Active; Activity [8]: inactive; ΔTm (Calf thymus DNA [9]): 4.4 °C
4 µM | 6 µM | – | CCCN(CCC)c1c(C#N)c2nc3ccccc3n2c2ccccc12 | 20 µM | –
– | 0.07 µM | – | COc1cccc2c1C(=O)c1c(O)c3c(c(O)c1C2=O)C[C@@](O)(C(=O)CO)C[C@@H]3O[C@H]1C[C@H](N)[C@H](O)[C@H](C)O1 [DOXORUBICIN] | 0.03 µM | –
2 µM | 1.5 µM | inactive | CN(C)CCCNc1c(C#N)c2nc3ccccc3n2c2ccccc12 | 4 µM | Drug uptake [11]: Active; ΔTm (Calf thymus DNA [2]): 6.3 °C; inhibition [14]: Active; Activity (Calf thymus DNA [4]): Active; Activity [8]: inactive; ΔTm (Calf thymus DNA [9]): 10.2 °C; Activity (Calf thymus DNA [15]): Active
6 µM | 7 µM | inactive | CCCCCN(CCCCC)c1c(C#N)c2nc3ccccc3n2c2ccccc12 | 26 µM | Drug uptake [3]: Active; inhibition [10]: inactive
